Experiment [1] deals with T1, N-myc proto-oncogene protein (Homo sapiens) (UniProt P04198).
T1 sequence (whole entry): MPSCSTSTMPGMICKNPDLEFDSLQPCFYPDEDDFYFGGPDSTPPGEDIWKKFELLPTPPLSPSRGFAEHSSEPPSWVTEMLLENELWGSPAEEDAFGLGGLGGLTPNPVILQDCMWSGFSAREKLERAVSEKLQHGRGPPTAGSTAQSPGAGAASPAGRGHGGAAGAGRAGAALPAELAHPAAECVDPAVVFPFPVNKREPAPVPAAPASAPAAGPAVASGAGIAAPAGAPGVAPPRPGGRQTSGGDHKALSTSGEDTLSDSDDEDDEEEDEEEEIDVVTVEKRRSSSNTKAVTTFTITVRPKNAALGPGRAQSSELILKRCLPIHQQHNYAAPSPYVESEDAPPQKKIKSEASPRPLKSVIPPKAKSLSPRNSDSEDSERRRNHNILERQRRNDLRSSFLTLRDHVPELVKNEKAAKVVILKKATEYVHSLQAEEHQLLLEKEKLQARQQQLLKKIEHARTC
Briefly: Induction of MYCN degradation in human NGP cells incubated for 24 hrs by immunoblotting analysis. It counts as cell-based. As to conditions: dose 10-1000 nM. (A western blot detects proteins with antibodies after separation by electrophoresis.)

Experiment [2] is described as follows: Growth inhibition of patient derived NB059 Neuroblastoma organoid assessed as reduction in viability incubated for 48 hrs by CellTiter Glo 3D assay. The experiment is classed as functional, tissue-based, Homo sapiens. The following applies: in the assay text read “120 hrs” for “48 hrs”. Put shortly:
(§1)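 Patient-derived organoids were dissociated to single cells with Accutase and seeded in NB organoid medium at 5000 (000GKX), 20000 (NB059), 5000 (NB067) or 3000 (NB139) cells/well. Compound was added after 24 h over a concentration range in triplicate, with DMSO matched. Incubation was 120 h at 37 °C and 5% CO2. Viability was read by CellTiter-Glo 3D, and absolute IC50 derived (n = 1).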

Experiment [3] can be described thus: Antiproliferative activity against human N206 cells assessed as reduction in cell viability incubated for 48 hrs. The experiment is classed as functional, cell-based. In a few lines:
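Cells were grown in RPMI 1640 with 10% FCS and 2 mM L-glutamine. Seeding was 4500 cells/well for NGP, IMR-32 and N206, and 2100 cells/well for SK-N-AS, with adherence overnight. Compound was dispensed over a concentration range in triplicate. Confluence was imaged live for 48 h and normalised to the DMSO control. Absolute IC50 came from a four-parameter variable-slope fit (n = 4).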

For experiment [4], the target named is T2, Protein cereblon/Aurora kinase A (Homo sapiens) (UniProt O14965+Q96SW2). Briefly: PROTAC activity at AURKA/CRBN in human NGP cells assessed as AURKA degradation at 0.1 to 1000 nM measured for 24 hrs by Western blot analysis relative to control. The experiment is classed as cell-based. The following applies: dose 0.1-1000 nM. Put shortly:
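NGP cells were seeded at about 2×10^6 per flask, adhered for 48 h, and were then treated for 24 h with DMSO matched. Lysis was in RIPA with protease/phosphatase inhibitors. AURKA was quantified by capillary Simple Western with peak areas normalised to vinculin. Fold change is relative to DMSO (mean ± SD, n = 3).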

Experiment [5] can be described thus: Growth inhibition of patient derived 000GKX Neuroblastoma organoid assessed as reduction in viability incubated for […] by CellTiter Glo 3D assay relative to control. The experiment is classed as functional. The following applies: Homo sapiens. On the technique in general: In ATP-based viability assays light output follows the ATP content of the culture.
The nature of experiment [6]: Growth inhibition of patient derived NB067 Neuroblastoma organoid assessed as reduction in viability incubated for […] by CellTiter Glo 3D assay relative to control. The experiment is classed as functional. The following applies: Homo sapiens.
Experiment [7] has as its target T2, Protein cereblon/Aurora kinase A (Homo sapiens). Briefly: PROTAC activity at AURKA/CRBN in human NGP cells assessed as AURKA degradation at 100 nM measured for 3 hrs by shotgun proteome profiling relative to control.
The test system of a further experiment is SK-N-AS. Briefly: Antiproliferative activity against human SK-N-AS cells assessed as reduction in cell viability incubated for 48 hrs relative to control. The experiment is classed as functional. Put shortly: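 Cells grown in RPMI 1640 with 10% fetal calf serum, 2 mM L-glutamine and penicillin/streptomycin at 37 °C, 5% CO2. Seeded at 4500 (IMR-32) or 2100 (SK-N-AS) cells/well in 384-well plates and left to adhere overnight. Concentration range dispensed in triplicate. Confluence tracked by IncuCyte live-cell imaging, and 48h values normalized to DMSO. Absolute IC50 taken from a four-parameter variable-slope fit (n = 4).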

Experiment [8] concerns the target T2, Protein cereblon/Aurora kinase A (Homo sapiens). Description: PROTAC activity at AURKA/CRBN in human NGP cells assessed as increase in H2AX phosphorylation at 10 to 1000 nM measured for 24 hrs by immunoblotting analysis. The experiment is classed as cell-based. As to conditions: dose 10-1000 nM.
Experiment [9] shares this target. Briefly: PROTAC activity at AURKA/CRBN in human NGP cells assessed as increase in pRPA32 level at 10 to 1000 nM measured for 24 hrs by immunoblotting analysis. It counts as cell-based. As to conditions: dose 10-1000 nM.
The nature of experiment [10]: Growth inhibition of patient derived 000GKX Neuroblastoma organoid assessed as reduction in viability […] by CellTiter Glo 3D assay. The experiment is classed as functional, tissue-based, Homo sapiens. Put shortly: as §1

Active and inactive are the calls of the source. The calls are words filed in the database; no cut-off is given here.

T2 sequence (O14965 whole entry, looked up): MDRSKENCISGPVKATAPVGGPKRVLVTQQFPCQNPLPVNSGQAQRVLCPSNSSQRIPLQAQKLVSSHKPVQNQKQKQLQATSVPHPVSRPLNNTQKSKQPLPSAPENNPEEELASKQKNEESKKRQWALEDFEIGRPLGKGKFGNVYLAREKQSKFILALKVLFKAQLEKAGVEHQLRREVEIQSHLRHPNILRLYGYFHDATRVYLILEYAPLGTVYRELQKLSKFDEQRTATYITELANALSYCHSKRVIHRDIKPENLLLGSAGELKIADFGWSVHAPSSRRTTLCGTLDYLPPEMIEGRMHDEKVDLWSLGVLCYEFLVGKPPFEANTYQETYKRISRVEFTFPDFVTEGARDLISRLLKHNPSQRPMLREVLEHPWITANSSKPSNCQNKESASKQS
T2 sequence (Q96SW2 whole entry, looked up): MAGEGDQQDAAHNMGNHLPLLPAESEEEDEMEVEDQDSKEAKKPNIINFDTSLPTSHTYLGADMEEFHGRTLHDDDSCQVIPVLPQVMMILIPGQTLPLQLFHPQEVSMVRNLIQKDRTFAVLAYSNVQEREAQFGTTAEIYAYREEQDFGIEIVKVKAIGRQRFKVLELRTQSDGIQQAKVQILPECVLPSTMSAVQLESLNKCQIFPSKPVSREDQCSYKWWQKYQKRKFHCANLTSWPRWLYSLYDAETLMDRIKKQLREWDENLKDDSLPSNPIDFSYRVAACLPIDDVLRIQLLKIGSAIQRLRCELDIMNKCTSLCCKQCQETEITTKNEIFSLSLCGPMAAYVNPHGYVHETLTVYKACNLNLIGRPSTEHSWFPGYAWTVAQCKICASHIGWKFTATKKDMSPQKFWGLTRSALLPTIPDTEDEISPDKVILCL

As for `O=C1CCC(N2C(=O)c3cccc(OCCOCCOCCOCCNC(=O)[C@]4(Cc5cccc(Nc6nccs6)n5)CC[C@@H](Oc5cccc(Cl)c5F)CC4)c3C2=O)C(=O)N1` (stereo partly specified), in experiment [1], the Activity entry was “Dose-Dependent Effect”. Further, the IC50 result in [2], in [3] and in experiment [10] was “Not Active” each time. For the same compound, the Emax in [4] was determined as 89%; in experiment [5], 38.2%; in experiment [6] it was 15.5%; with SK-N-AS it was 45%. Moreover, the result in [7], in experiment [8] and in [9] was Active.
